Test results reported in ChEMBL document CHEMBL4622947, “Synthesis and anti-inflammatory activity of 2-oxo-2H-chromenyl and 2H-chromenyl-5-oxo-2,5-dihydrofuran-3-carboxylates” (Bioorg Med Chem Lett, 2020).
Values belong to the compound of their own block, whether it stands above or below them. Calls of active or inactive are those of the source. No cut-off for these calls is given here.

Tests used:
[1] = tested on: U-937; assay: Antiinflammatory activity in human U937 cells assessed as inhibition of PMA/LPS-stimulated TNFalpha production after 24 hrs by ELISA; type: functional, cell-based; settings: U-937, 24 h
How it was run: (§1)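 TNF-α from U937 cells was quantified by ELISA. Percent inhibition was read at 20 μM, and IC50 (μM) was reported as mean ± error.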

[2] = Cytotoxicity against human U937 cells assessed as cell viability at 20 uM relative to control; type: cell-based, U-937; settings: read-out: Activity
[3] = tested on: U-937; assay: Antiinflammatory activity in human U937 cells assessed as inhibition of PMA/LPS-stimulated TNFalpha production at 20 uM after 24 hrs by ELISA relative to control; type: functional; settings: U-937, 24 h; how it was run: as §1
[4] = tested on: U-937; assay: Antiinflammatory activity in human U937 cells assessed as inhibition of PMA/LPS-stimulated IL-6 production at 20 uM after 24 hrs by ELISA; type: functional, cell-based
[5] = tested on: U-937; assay: Antiinflammatory activity in human U937 cells assessed as inhibition of PMA/LPS-stimulated TNFalpha production at 1 uM after 24 hrs by ELISA relative to control; type: functional; settings: U-937, 24 h
[6] = tested on: Mus musculus; assay: Antiinflammatory activity in BALB/c mouse assessed as inhibition of LPS-induced IL6 production at 100 mg/kg, administered for 3 days followed by LPS stimulation by ELISA; type: functional, organism-based
How it was run: (§2)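 BALB/c mice were pre-treated with 100 mg/kg test compound for three consecutive days, then challenged with LPS at 10 mg/kg IP. Serum TNF-α and IL-6 were measured by ELISA and compared with LPS-only and vehicle control groups. Values are mean ± S.E.M., n = 5.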

[7] = tested on: Mus musculus; assay: Antiinflammatory activity in BALB/c mouse assessed as inhibition of LPS-induced TNFalpha production at 100 mg/kg, administered for 3 days followed by LPS stimulation by ELISA; type: functional, organism-based; how it was run: as §2

IC50 [1]: 18700 nM
Structure (SMILES): COC(=O)C1=C(OC)C(=O)OC1C1=C(Cl)c2ccccc2OC1 (configuration not stated)
viability at 20 µM [2]: 88.1% | inhibition at 20 µM [3]: 95.5% | inhibition [4]: inactive

IC50 [1]: 3260 nM
Structure (SMILES): CCOC(=O)C1=C(OCC)C(=O)OC1C1=C(Cl)c2cc(Br)ccc2OC1 (configuration not stated)
viability at 20 µM [2]: 87.2% | inhibition at 20 µM [3]: 73.3% | inhibition [4]: inactive

Structure (SMILES): CCOC(=O)C1=C(OCC)C(=O)OC1c1c(Cl)c2cc(C)ccc2oc1=O (configuration not stated)
viability at 20 µM [2]: 79.8% | inhibition at 20 µM [3]: 32.3% | inhibition [4]: inactive

Structure (SMILES): COC(=O)C1=C(OC)C(=O)OC1C1=C(Cl)c2cc(C)ccc2OC1 (configuration not stated)
viability at 20 µM [2]: 88.5% | inhibition at 20 µM [3]: 35.6% | inhibition [4]: inactive

Structure (SMILES): COC(=O)C1=C(OC)C(=O)OC1c1c(Cl)c2cc(C)ccc2oc1=O (configuration not stated)
viability at 20 µM [2]: 84.3% | inhibition at 20 µM [3]: 14.8% | inhibition [4]: inactive

IC50 [1]: 47 nM
Structure (SMILES): CCOC(=O)C1=C(OCC)C(=O)OC1c1c(Cl)c2cc(Br)ccc2oc1=O (configuration not stated)
viability at 20 µM [2]: 83% | inhibition at 20 µM [3]: 91% | inhibition [4]: inactive

Structure (SMILES): COC(=O)C1=C(OC)C(=O)OC1C1=C(Cl)c2cc(Cl)ccc2OC1 (configuration not stated)
viability at 20 µM [2]: 84.6% | inhibition at 20 µM [3]: 19.4% | inhibition [4]: inactive

Structure (SMILES): CCOC(=O)C1=C(OCC)C(=O)OC1C1=C(Cl)c2cc(C)ccc2OC1 (configuration not stated)
viability at 20 µM [2]: 81.6% | inhibition at 20 µM [3]: 6.4% | inhibition [4]: inactive

IC50 [1]: 11200 nM
Structure (SMILES): CCOC(=O)C1=C(OCC)C(=O)OC1C1=C(Cl)c2cc(C)c(C)cc2OC1 (configuration not stated)
viability at 20 µM [2]: 93.4% | inhibition at 20 µM [3]: 96.1% | inhibition [4]: inactive

Structure (SMILES): CCOC(=O)C1=C(OCC)C(=O)OC1C1=C(Cl)c2ccc3ccccc3c2OC1 (configuration not stated)
viability at 20 µM [2]: 83.6% | inhibition at 20 µM [3]: 4.1% | inhibition [4]: inactive

Structure (SMILES): COC(=O)C1=C(OC)C(=O)OC1C1=C(Cl)c2cc(C)c(C)cc2OC1 (configuration not stated)
viability at 20 µM [2]: 90.7% | inhibition at 20 µM [3]: 49.7% | inhibition [4]: inactive

Structure (SMILES): CCOC(=O)C1=C(OCC)C(=O)OC1C1=C(Cl)c2ccccc2OC1 (configuration not stated)
viability at 20 µM [2]: 88.9% | inhibition at 20 µM [3]: 50.6% | inhibition [4]: inactive

IC50 [1]: 33 nM
Structure (SMILES): C[C@]12C=CC(=O)C=C1CC[C@@H]1[C@@H]2[C@@H](O)C[C@@]2(C)[C@H]1CC[C@]2(O)C(=O)CO [PREDNISOLONE]
inhibition at 1 µM [5]: 98%

Structure (SMILES): CCOC(=O)C1=C(OCC)C(=O)OC1C1=C(Cl)c2c(ccc(C)c2C)OC1 (configuration not stated)
viability at 20 µM [2]: 85.2% | inhibition at 20 µM [3]: 29.7% | inhibition [4]: inactive

IC50 [1]: 423 nM
Structure (SMILES): CCOC(=O)C1=C(OCC)C(=O)OC1c1c(Cl)c2cc(Cl)ccc2oc1=O (configuration not stated)
inhibition [6]: Active | viability at 20 µM [2]: 90.7% | inhibition [7]: Active | inhibition at 20 µM [3]: 97.1% | inhibition [4]: inactive

IC50 [1]: 142 nM
Structure (SMILES): COC(=O)C1=C(OC)C(=O)OC1C1=C(Cl)c2c(ccc(C)c2C)OC1 (configuration not stated)
inhibition [6]: Active | viability at 20 µM [2]: 92.1% | inhibition [7]: Active | inhibition at 20 µM [3]: 70.4% | inhibition [4]: inactive

Structure (SMILES): CCOC(=O)C1=C(OCC)C(=O)OC1c1c(Cl)c2ccccc2oc1=O (configuration not stated)
viability at 20 µM [2]: 75.9% | inhibition at 20 µM [3]: 40.7% | inhibition [4]: inactive

Structure (SMILES): COC(=O)C1=C(OC)C(=O)OC1c1c(Cl)c2cc(C)c(C)cc2oc1=O (configuration not stated)
viability at 20 µM [2]: 75.9% | inhibition at 20 µM [3]: 34.9% | inhibition [4]: inactive

IC50 [1]: 1110 nM
Structure (SMILES): CCOC(=O)C1=C(OCC)C(=O)OC1c1c(Cl)c2cc(C)cc(C)c2oc1=O (configuration not stated)
viability at 20 µM [2]: 96.8% | inhibition at 20 µM [3]: 80.2% | inhibition [4]: inactive

Structure (SMILES): COC(=O)C1=C(OC)C(=O)OC1C1=C(Cl)c2ccc3ccccc3c2OC1 (configuration not stated)
viability at 20 µM [2]: 80.2% | inhibition at 20 µM [3]: 29.1% | inhibition [4]: inactive

IC50 [1]: 10600 nM
Structure (SMILES): CCOC(=O)C1=C(OCC)C(=O)OC1C1=C(Cl)c2cc(Cl)ccc2OC1 (configuration not stated)
viability at 20 µM [2]: 79.4% | inhibition at 20 µM [3]: 75.9% | inhibition [4]: inactive

Structure (SMILES): COC(=O)C1=C(OC)C(=O)OC1c1c(Cl)c2ccccc2oc1=O (configuration not stated)
viability at 20 µM [2]: 78.3% | inhibition at 20 µM [3]: 27.1% | inhibition [4]: inactive

Structure (SMILES): COC(=O)C1=C(OC)C(=O)OC1C1=C(Cl)c2ccc(C)c(C)c2OC1 (configuration not stated)
viability at 20 µM [2]: 93.8% | inhibition at 20 µM [3]: 45.7% | inhibition [4]: inactive

IC50 [1]: 6240 nM
Structure (SMILES): COC(=O)C1=C(OC)C(=O)OC1c1c(Cl)c2cc(Cl)ccc2oc1=O (configuration not stated)
viability at 20 µM [2]: 93.1% | inhibition at 20 µM [3]: 75% | inhibition [4]: inactive

Structure (SMILES): CCOC(=O)C1=C(OCC)C(=O)OC1c1c(Cl)c2cc(C)c(C)cc2oc1=O (configuration not stated)
viability at 20 µM [2]: 79% | inhibition at 20 µM [3]: 26.8% | inhibition [4]: inactive

Structure (SMILES): COC(=O)C1=C(OC)C(=O)OC1c1c(Cl)c2cc(C)cc(C)c2oc1=O (configuration not stated)
viability at 20 µM [2]: 86.1% | inhibition at 20 µM [3]: 44.9% | inhibition [4]: inactive

Structure (SMILES): COC(=O)C1=C(OC)C(=O)OC1c1c(Cl)c2cc(-c3ccccc3)ccc2oc1=O (configuration not stated)
viability at 20 µM [2]: 82.3% | inhibition at 20 µM [3]: 44.2% | inhibition [4]: inactive

IC50 [1]: 70 nM
Structure (SMILES): COC(=O)C1=C(OC)C(=O)OC1c1c(Cl)c2cc(Br)ccc2oc1=O (configuration not stated)
viability at 20 µM [2]: 85.3% | inhibition at 20 µM [3]: 76.9% | inhibition [4]: inactive

Structure (SMILES): CCOC(=O)C1=C(OCC)C(=O)OC1c1c(Cl)c2cc(-c3ccccc3)ccc2oc1=O (configuration not stated)
viability at 20 µM [2]: 83.1% | inhibition at 20 µM [3]: 20% | inhibition [4]: inactive

Structure (SMILES): CCOC(=O)C1=C(OCC)C(=O)OC1C1=C(Cl)c2ccc(C)c(C)c2OC1 (configuration not stated)
viability at 20 µM [2]: 89.9% | inhibition at 20 µM [3]: 23.3% | inhibition [4]: inactive

IC50 [1]: 13000 nM
Structure (SMILES): COC(=O)C1=C(OC)C(=O)OC1C1=C(Cl)c2cc(Br)ccc2OC1 (configuration not stated)
viability at 20 µM [2]: 94.3% | inhibition at 20 µM [3]: 80.2% | inhibition [4]: inactive
